# Assay results taken from ChEMBL document CHEMBL1137692, “Synthesis and antimicrobial activity of new 1-alkyl/cyclohexyl-3,3-diaryl-1'-methylspiro[azetidine-2,3'-indoline]-2',4-diones” (2009).
# Active and inactive are the calls of the source. The rule behind the calls is not given here.
# Key:
# Bacillus subtilis [1] = assay: Antibacterial activity against Bacillus subtilis at 100 ug/mL by bioautographic agar overlay method; type: functional, organism-based
# Staphylococcus aureus [2] = assay: Antibacterial activity against Staphylococcus aureus at 100 ug/mL by bioautographic agar overlay method; type: functional, organism-based
# Escherichia coli = assay: Antibacterial activity against Escherichia coli by bioautographic agar overlay method; type: functional
# How it was run: (§1)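 Nutrient agar inoculated with the pure microbial culture was poured over the plates, which were incubated appropriately. Bacterial or fungal growth inhibition was scored by bioautography.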
# Candida albicans [3] = assay: Antifungal activity against Candida albicans at 100 ug/mL by bioautographic agar overlay method; type: functional, organism-based
# Saccharomyces cerevisiae = assay: Antifungal activity against Saccharomyces cerevisiae by bioautographic agar overlay method; type: functional; how it was run: as §1
# Staphylococcus aureus [4] = assay: Antibacterial activity against Staphylococcus aureus by bioautographic agar overlay method; type: functional; how it was run: as §1
# Bacillus subtilis [5] = assay: Antibacterial activity against Bacillus subtilis by bioautographic agar overlay method; type: functional; how it was run: as §1
# Candida albicans [6] = assay: Antifungal activity against Candida albicans by bioautographic agar overlay method
# Pseudomonas aeruginosa = assay: Antibacterial activity against Pseudomonas aeruginosa by bioautographic agar overlay method; type: functional; how it was run: as §1
MIC (Escherichia coli) [mg/L],MIC (Saccharomyces cerevisiae) [mg/L],MIC (Staphylococcus aureus [4]) [mg/L],MIC (Bacillus subtilis [5]) [mg/L],MIC (Candida albicans [6]) [mg/L],MIC (Pseudomonas aeruginosa) [mg/L],Compound,Activity (Bacillus subtilis [1]),Activity (Staphylococcus aureus [2]),Activity (Candida albicans [3])
50,50,–,–,–,–,COc1ccc(C2(c3ccc(OC)cc3)C(=O)N(C(c3ccccc3)c3ccccc3)C23C(=O)N(C)c2ccccc23)cc1 (stereo unspecified),inactive,inactive,inactive
100,–,–,–,–,–,Cc1ccc(C2(c3ccc(C)cc3)C(=O)N(C3CCCCC3)C23C(=O)N(C)c2ccccc23)cc1 (stereo unspecified),inactive,inactive,inactive
0.1,–,0.1,0.1,–,–,O=C(N[C@H](CO)[C@H](O)c1ccc([N+](=O)[O-])cc1)C(Cl)Cl [CHLORAMPHENICOL],–,–,–
–,0.1,–,–,0.1,–,Clc1ccc(COC(Cn2ccnc2)c2ccc(Cl)cc2Cl)c(Cl)c1 (stereo unspecified) [MICONAZOLE],–,–,–
–,50,–,–,–,–,CC(C)N1C(=O)C(c2ccccc2)(c2ccccc2)C12C(=O)N(C)c1ccccc12 (stereo unspecified),inactive,inactive,inactive
–,10,–,–,–,–,CN1C(=O)C2(c3ccccc31)N(C(c1ccccc1)c1ccccc1)C(=O)C2(c1ccccc1)c1ccccc1 (stereo unspecified),inactive,inactive,inactive
–,–,–,–,–,–,Cc1ccc(C2(c3ccc(C)cc3)C(=O)N(C(C)c3ccccc3)C23C(=O)N(C)c2ccccc23)cc1 (stereo unspecified),inactive,inactive,inactive
–,50,–,–,–,–,COc1ccc(C2(c3ccc(OC)cc3)C(=O)N(C(C)C)C23C(=O)N(C)c2ccccc23)cc1 (stereo unspecified),inactive,inactive,inactive
100,–,–,–,–,–,CN1C(=O)C2(c3ccccc31)N(C1CCCCC1)C(=O)C2(c1ccccc1)c1ccccc1 (stereo unspecified),inactive,inactive,inactive
–,–,–,–,–,–,CC(c1ccccc1)N1C(=O)C(c2ccccc2)(c2ccccc2)C12C(=O)N(C)c1ccccc12 (stereo unspecified),inactive,inactive,inactive
–,100,–,–,–,–,Cc1ccc(C2(c3ccc(C)cc3)C(=O)N(C(c3ccccc3)c3ccccc3)C23C(=O)N(C)c2ccccc23)cc1 (stereo unspecified),inactive,inactive,inactive
10,50,–,–,–,50,Cc1ccc(C2(c3ccc(C)cc3)C(=O)N(C(C)C)C23C(=O)N(C)c2ccccc23)cc1 (stereo unspecified),inactive,inactive,inactive
